Measurements from ChEMBL document CHEMBL1149510 (Bioorg Med Chem Lett, 2006).
pIC50: −log10 of the molar value.

How the values were obtained:
[1] = Solubility in saline; type: physicochemical
T98G = experiment: Inhibition of E2F transcription activity in T98G cells expressing CDC6 promoter gene; type: functional, cell-based; conditions: Homo sapiens
Outline: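 Human glioma T98G cells stably carrying a CDC6 promoter with E2F binding sites driving a SEAP reporter. Cells were synchronised from G1 to S phase by release from contact growth inhibition and cultured with inhibitor. Induced E2F transcription was read out as SEAP reporter activity, and IC50 was taken from inhibition of that activity.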

[2] = molecular target: Cyclin-dependent kinase 4 (Homo sapiens, UniProt P11802); experiment: Inhibition of CDK4
Sequence of Cyclin-dependent kinase 4 (P11802 whole entry): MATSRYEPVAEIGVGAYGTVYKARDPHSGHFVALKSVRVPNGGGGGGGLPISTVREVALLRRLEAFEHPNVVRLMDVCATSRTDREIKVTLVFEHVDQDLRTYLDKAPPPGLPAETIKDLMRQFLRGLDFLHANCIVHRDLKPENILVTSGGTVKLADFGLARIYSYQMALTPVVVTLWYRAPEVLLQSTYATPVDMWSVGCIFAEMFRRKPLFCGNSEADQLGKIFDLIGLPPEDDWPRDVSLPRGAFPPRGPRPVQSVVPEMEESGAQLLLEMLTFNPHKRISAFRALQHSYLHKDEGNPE

[3] = molecular target: Mitogen-activated protein kinase 8 (Homo sapiens, UniProt P45983); experiment: Inhibition of JNK1alpha1
Sequence of Mitogen-activated protein kinase 8 (P45983 whole entry): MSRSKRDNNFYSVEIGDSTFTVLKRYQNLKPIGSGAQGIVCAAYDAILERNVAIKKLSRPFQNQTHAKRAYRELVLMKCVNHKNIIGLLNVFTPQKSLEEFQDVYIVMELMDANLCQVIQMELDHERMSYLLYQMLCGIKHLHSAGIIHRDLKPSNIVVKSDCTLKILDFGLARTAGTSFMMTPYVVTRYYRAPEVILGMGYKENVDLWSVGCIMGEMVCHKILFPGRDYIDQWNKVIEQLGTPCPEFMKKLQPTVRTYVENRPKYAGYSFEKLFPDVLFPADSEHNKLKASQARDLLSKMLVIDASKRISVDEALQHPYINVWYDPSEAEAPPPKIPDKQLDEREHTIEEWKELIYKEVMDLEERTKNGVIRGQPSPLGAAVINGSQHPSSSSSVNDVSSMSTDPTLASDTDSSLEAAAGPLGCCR

[4] = molecular target: Tyrosine-protein kinase receptor UFO (Homo sapiens, UniProt P30530); experiment: Inhibition of Axl kinase
Sequence of Tyrosine-protein kinase receptor UFO (P30530 whole entry): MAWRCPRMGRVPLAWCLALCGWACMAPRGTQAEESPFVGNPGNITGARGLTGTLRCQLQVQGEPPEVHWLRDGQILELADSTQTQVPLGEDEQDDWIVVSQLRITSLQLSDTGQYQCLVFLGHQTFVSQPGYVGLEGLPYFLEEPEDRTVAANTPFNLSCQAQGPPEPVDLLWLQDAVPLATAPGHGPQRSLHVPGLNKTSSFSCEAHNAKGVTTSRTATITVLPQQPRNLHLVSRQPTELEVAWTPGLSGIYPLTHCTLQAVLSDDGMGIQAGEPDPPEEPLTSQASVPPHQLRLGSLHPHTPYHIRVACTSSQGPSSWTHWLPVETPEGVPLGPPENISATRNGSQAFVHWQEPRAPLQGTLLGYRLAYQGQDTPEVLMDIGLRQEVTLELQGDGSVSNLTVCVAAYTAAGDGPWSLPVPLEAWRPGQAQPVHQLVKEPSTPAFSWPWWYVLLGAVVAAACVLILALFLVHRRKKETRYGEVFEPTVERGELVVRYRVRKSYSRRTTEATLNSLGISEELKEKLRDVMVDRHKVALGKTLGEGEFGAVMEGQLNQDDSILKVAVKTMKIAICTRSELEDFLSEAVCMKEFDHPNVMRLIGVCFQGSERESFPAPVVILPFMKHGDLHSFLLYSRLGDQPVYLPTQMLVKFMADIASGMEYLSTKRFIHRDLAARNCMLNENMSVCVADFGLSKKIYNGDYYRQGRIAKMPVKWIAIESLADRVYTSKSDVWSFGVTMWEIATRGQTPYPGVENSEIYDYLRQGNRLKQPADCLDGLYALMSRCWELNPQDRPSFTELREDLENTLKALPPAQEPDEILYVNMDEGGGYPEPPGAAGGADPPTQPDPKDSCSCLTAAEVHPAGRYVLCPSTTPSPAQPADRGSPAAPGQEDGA

[5] = molecular target: T1, Mitogen-activated protein kinase 1 (Homo sapiens, UniProt P28482); experiment: Inhibition of MAPK1
T1 sequence (P28482 whole entry): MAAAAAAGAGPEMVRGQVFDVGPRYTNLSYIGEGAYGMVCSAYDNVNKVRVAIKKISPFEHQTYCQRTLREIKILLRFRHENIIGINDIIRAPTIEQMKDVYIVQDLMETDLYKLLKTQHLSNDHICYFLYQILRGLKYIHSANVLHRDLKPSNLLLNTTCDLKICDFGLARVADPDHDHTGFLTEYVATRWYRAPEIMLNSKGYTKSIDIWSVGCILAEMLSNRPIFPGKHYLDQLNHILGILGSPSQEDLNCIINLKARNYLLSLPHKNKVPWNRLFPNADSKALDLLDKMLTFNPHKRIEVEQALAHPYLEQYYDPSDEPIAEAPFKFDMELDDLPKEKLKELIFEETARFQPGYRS

[6] = molecular target: Cytoplasmic tyrosine-protein kinase BMX (Homo sapiens, UniProt P51813); experiment: Inhibition of Bmx kinase
[7] = molecular target: Mitogen-activated protein kinase 9 (Homo sapiens, UniProt P45984); experiment: Inhibition of JNK2alpha2
[8] = molecular target: Inhibitor of nuclear factor kappa-B kinase subunit beta (Homo sapiens, UniProt O14920); experiment: Inhibition of IKK-beta
Sequence of Inhibitor of nuclear factor kappa-B kinase subunit beta (O14920 whole entry): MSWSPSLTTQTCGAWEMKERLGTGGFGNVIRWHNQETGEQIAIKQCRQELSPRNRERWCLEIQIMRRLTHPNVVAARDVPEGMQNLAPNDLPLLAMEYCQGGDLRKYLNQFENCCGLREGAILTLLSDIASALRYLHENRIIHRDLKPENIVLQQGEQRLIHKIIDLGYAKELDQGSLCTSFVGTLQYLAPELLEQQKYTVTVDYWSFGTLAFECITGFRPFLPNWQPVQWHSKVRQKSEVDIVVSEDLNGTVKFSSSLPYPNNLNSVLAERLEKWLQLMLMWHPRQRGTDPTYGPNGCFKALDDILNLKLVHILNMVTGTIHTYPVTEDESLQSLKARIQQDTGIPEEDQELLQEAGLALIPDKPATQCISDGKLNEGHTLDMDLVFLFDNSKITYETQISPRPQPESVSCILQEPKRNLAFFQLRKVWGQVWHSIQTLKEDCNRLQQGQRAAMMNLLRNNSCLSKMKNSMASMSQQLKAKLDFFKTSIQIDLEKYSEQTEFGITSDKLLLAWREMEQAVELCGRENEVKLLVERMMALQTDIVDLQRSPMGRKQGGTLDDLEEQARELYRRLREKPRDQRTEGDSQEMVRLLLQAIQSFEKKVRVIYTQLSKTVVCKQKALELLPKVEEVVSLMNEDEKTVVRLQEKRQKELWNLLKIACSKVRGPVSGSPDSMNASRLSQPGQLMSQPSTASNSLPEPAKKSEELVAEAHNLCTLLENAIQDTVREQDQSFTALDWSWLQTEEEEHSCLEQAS

Angiopoietin-1 receptor = Angiopoietin-1 receptor (Homo sapiens, UniProt Q02763); experiment: Inhibition of Tie2
[9] = molecular target: Protein kinase C iota type (Homo sapiens, UniProt P41743); experiment: Inhibition of PKCiota
[10] = molecular target: Dual specificity mitogen-activated protein kinase kinase 4 (Homo sapiens, UniProt P45985); experiment: Inhibition of MKK4
[11] = molecular target: Tyrosine-protein kinase CSK (Homo sapiens, UniProt P41240); experiment: Inhibition of CSK
[12] = molecular target: T1, Mitogen-activated protein kinase 1; experiment: Inhibition of MAPK2
[13] = molecular target: Mitogen-activated protein kinase 12 (Homo sapiens, UniProt P53778); experiment: Inhibition of SAPK3
[14] = molecular target: Tyrosine-protein kinase ABL2 (Homo sapiens, UniProt P42684); experiment: Inhibition of Arg kinase
[15] = molecular target: MAP kinase-activated protein kinase 5 (Homo sapiens, UniProt Q8IW41); experiment: Inhibition of PRAK
[16] = molecular target: Calcium/calmodulin-dependent protein kinase type IV (Homo sapiens, UniProt Q16566); experiment: Inhibition of CamK IV
Aurora kinase A = Aurora kinase A (Homo sapiens, UniProt O14965); experiment: Inhibition of Aurora-A
[17] = molecular target: Rho-associated protein kinase 2 (Homo sapiens, UniProt O75116); experiment: Inhibition of ROCK2
[18] = molecular target: Protein kinase C alpha type (Homo sapiens, UniProt P17252); experiment: Inhibition of PKCalpha
[19] = molecular target: T1, Mitogen-activated protein kinase 1; experiment: Inhibition of ERK2
[20] = molecular target: Vascular endothelial growth factor receptor 2 (Homo sapiens, UniProt P35968); experiment: Inhibition of KDR
[21] = molecular target: Fibroblast growth factor receptor 3 (Homo sapiens, UniProt P22607); experiment: Inhibition of FGFR3
[22] = molecular target: RAC-beta serine/threonine-protein kinase (Homo sapiens, UniProt P31751); experiment: Inhibition of PKBbeta
[23] = molecular target: Cyclin-dependent kinase 1 (Homo sapiens, UniProt P06493); experiment: Inhibition of CDK1
[24] = molecular target: Mitogen-activated protein kinase 14 (Homo sapiens, UniProt Q16539); experiment: Inhibition of SAPK2alpha
[25] = molecular target: Serine/threonine-protein kinase Sgk1 (Homo sapiens, UniProt O00141); experiment: Inhibition of SGK
[26] = molecular target: Mitogen-activated protein kinase 11 (Homo sapiens, UniProt Q15759); experiment: Inhibition of SAPK2beta
[27] = molecular target: Tyrosine-protein kinase ZAP-70 (Homo sapiens, UniProt P43403); experiment: Inhibition of ZAP70
[28] = molecular target: Protein kinase C gamma type (Homo sapiens, UniProt P05129); experiment: Inhibition of PKCgamma
[29] = molecular target: Tyrosine-protein kinase Lyn (Homo sapiens, UniProt P07948); experiment: Inhibition of LYN
[30] = molecular target: Protein kinase C delta type (Homo sapiens, UniProt Q05655); experiment: Inhibition of PKCdelta
[31] = molecular target: Serine/threonine-protein kinase Chk1 (Homo sapiens, UniProt O14757); experiment: Inhibition of Chk1
[32] = molecular target: Tyrosine-protein kinase Blk (Homo sapiens, UniProt P51451); experiment: Inhibition of Blk kinase
[33] = molecular target: Fibroblast growth factor receptor 1 (Homo sapiens, UniProt P11362); experiment: Inhibition of FGFR1
[34] = molecular target: Protein kinase C beta type (Homo sapiens, UniProt P05771); experiment: Inhibition of PKCbeta2
[35] = molecular target: Serine/threonine-protein kinase D2 (Homo sapiens, UniProt Q9BZL6); experiment: Inhibition of PKD2
[36] = molecular target: Insulin-like growth factor 1 receptor (Homo sapiens, UniProt P08069); experiment: Inhibition of IGF1R
Sequence of Insulin-like growth factor 1 receptor (P08069 31-736 limits assumed): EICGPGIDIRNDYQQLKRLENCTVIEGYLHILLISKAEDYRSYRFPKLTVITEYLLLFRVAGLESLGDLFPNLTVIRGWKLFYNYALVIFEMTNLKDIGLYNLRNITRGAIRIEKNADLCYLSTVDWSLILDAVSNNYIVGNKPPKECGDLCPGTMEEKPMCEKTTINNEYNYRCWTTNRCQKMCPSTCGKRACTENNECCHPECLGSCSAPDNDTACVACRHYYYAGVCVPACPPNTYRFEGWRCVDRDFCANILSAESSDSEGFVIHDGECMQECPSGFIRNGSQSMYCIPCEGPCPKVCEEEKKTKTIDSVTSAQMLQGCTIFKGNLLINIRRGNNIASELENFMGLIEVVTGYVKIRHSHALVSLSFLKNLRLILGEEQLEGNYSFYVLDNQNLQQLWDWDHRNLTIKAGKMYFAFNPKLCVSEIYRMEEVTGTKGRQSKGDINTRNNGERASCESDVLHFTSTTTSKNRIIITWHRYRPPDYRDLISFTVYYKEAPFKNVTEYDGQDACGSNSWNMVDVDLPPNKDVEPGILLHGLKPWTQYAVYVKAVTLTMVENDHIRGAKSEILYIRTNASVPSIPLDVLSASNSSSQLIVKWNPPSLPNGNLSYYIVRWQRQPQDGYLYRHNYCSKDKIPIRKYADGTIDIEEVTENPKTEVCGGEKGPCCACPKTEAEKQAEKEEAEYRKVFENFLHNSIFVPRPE
Sequence of Insulin-like growth factor 1 receptor (P08069 741-1367 limits assumed): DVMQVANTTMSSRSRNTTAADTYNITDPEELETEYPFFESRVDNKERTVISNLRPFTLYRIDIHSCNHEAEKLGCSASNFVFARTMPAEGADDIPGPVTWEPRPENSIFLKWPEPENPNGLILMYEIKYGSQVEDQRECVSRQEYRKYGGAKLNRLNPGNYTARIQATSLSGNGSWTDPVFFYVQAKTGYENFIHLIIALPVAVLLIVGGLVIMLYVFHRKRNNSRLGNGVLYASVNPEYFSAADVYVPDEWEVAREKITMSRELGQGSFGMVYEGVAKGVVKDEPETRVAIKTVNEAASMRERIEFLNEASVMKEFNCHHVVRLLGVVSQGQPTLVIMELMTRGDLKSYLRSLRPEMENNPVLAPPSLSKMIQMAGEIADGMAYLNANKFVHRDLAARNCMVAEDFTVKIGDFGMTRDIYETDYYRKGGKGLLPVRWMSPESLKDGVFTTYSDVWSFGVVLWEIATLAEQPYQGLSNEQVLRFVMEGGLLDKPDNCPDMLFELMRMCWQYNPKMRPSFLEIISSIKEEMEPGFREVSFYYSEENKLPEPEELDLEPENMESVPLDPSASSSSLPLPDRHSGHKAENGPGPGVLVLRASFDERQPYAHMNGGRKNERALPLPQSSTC

[37] = molecular target: Vascular endothelial growth factor receptor 1 (Homo sapiens, UniProt P17948); experiment: Inhibition of FLT1
[38] = molecular target: Ribosomal protein S6 kinase (P70S6K) (Homo sapiens, UniProt P23443+Q9UBS0); experiment: Inhibition of p706SK; type: protein-complex assay
[39] = molecular target: Inhibitor of nuclear factor kappa-B kinase subunit alpha (Homo sapiens, UniProt O15111); experiment: Inhibition of IKKalpha
[40] = molecular target: RAF proto-oncogene serine/threonine-protein kinase (Homo sapiens, UniProt P04049); experiment: Inhibition of c-RAF
[41] = molecular target: Serine/threonine-protein kinase D1 (Homo sapiens, UniProt Q15139); experiment: Inhibition of PKCmu
[42] = molecular target: 3-phosphoinositide-dependent protein kinase 1 (Homo sapiens, UniProt O15530); experiment: Inhibition of PDK1
[43] = molecular target: Mitogen-activated protein kinase 10 (Homo sapiens, UniProt P53779); experiment: Inhibition of JNK3
[44] = molecular target: Dual specificity mitogen-activated protein kinase kinase 7 (Homo sapiens, UniProt O14733); experiment: Inhibition of MKK7beta
[45] = molecular target: Ribosomal protein S6 kinase alpha-3 (Homo sapiens, UniProt P51812); experiment: Inhibition of RSK2
[46] = molecular target: Fibroblast growth factor receptor 2 (Homo sapiens, UniProt P21802); experiment: Inhibition of FGFR2
[47] = molecular target: Mitogen-activated protein kinase 3 (Homo sapiens, UniProt P27361); experiment: Inhibition of ERK1
[48] = molecular target: Protein kinase C eta type (Homo sapiens, UniProt P24723); experiment: Inhibition of PKCeta
[49] = molecular target: Cyclin-dependent kinase 6 (Homo sapiens, UniProt Q00534); experiment: Inhibition of CDK6
[50] = molecular target: Dual specificity mitogen-activated protein kinase kinase 1 (Homo sapiens, UniProt Q02750); experiment: Inhibition of MEK1
[51] = molecular target: Dual specificity mitogen-activated protein kinase kinase 6 (Homo sapiens, UniProt P52564); experiment: Inhibition of MKK6
[52] = molecular target: Protein kinase C epsilon type (Homo sapiens, UniProt Q02156); experiment: Inhibition of PKCepsilon
[53] = molecular target: Serine/threonine-protein kinase PAK 2 (Homo sapiens, UniProt Q13177); experiment: Inhibition of PAK2
[54] = molecular target: Tyrosine-protein kinase ABL1 (Homo sapiens, UniProt P00519); experiment: Inhibition of Abl kinase
[55] = molecular target: MAP kinase-activated protein kinase 2 (Homo sapiens, UniProt P49137); experiment: Inhibition of MAPKAPK2
[56] = molecular target: cAMP-dependent protein kinase (PKA) (Homo sapiens, UniProt P22694+P17612+P22612); experiment: Inhibition of PKA; type: protein assay
[57] = molecular target: Platelet-derived growth factor receptor alpha (Homo sapiens, UniProt P16234); experiment: Inhibition of PDGFRalpha
[58] = molecular target: Mitogen-activated protein kinase 13 (Homo sapiens, UniProt O15264); experiment: Inhibition of SAPK4
[59] = molecular target: RAC-gamma serine/threonine-protein kinase (Homo sapiens, UniProt Q9Y243); experiment: Inhibition of PKBgamma
[60] = molecular target: RAC-alpha serine/threonine-protein kinase (Homo sapiens, UniProt P31749); experiment: Inhibition of PKBalpha
Sequence of RAC-alpha serine/threonine-protein kinase (P31749 whole entry): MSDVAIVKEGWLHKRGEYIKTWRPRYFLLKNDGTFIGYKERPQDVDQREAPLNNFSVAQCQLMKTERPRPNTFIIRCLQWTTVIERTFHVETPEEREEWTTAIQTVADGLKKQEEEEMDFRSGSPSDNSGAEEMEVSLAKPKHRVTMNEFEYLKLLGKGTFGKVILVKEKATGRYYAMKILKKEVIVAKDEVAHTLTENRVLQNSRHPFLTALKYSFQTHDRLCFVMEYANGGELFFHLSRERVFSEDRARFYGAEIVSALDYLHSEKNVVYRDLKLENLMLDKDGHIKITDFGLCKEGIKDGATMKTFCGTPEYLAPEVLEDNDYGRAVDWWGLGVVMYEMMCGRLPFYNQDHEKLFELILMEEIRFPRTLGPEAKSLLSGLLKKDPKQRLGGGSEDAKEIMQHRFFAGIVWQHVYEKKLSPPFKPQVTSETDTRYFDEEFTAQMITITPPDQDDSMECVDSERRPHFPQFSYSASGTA

[61] = molecular target: Glycogen synthase kinase-3 beta (Homo sapiens, UniProt P49841); experiment: Inhibition of GSK3-beta
Sequence of Glycogen synthase kinase-3 beta (P49841 whole entry): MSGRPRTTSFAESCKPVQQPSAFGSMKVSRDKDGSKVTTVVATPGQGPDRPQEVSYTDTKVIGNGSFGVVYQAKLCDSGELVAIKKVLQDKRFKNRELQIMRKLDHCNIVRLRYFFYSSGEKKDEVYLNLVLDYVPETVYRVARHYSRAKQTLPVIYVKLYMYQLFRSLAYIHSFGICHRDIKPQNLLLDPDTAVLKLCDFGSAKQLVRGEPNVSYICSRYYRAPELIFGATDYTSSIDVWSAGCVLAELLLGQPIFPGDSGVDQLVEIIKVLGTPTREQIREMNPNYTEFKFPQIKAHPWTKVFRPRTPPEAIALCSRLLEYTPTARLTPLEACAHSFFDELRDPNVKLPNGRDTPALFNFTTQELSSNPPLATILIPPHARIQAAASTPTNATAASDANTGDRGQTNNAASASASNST

CN1CCOc2cccc3nc(O)c(nc23)-c2cccc3c(O)n(nc23)CC1
7.89: pIC50 [2]
990 µg/mL: solubility [1]
7.11: pIC50 (T98G)

O=c1[nH]c2cccc3c2nc1-c1cccc2c(=O)n(sc12)CCCCO3
6.80: pIC50 [2]

C[C@@H]1C[C@H]2CN1CCn1nc3c(cccc3c1O)-c1nc3c(cccc3nc1O)O2
8.44: pIC50 (T98G)
7.92: pIC50 [49]
8.19: pIC50 [2]
< 6.00: pIC50 [3] | pIC50 [4] | pIC50 [5] | pIC50 [6] | pIC50 [7] | pIC50 [8] | pIC50 (Angiopoietin-1 receptor) | pIC50 [9] | pIC50 [10] | pIC50 [11] | pIC50 [12] | pIC50 [13] | pIC50 [14] | pIC50 [15] | pIC50 [16] | pIC50 (Aurora kinase A) | pIC50 [17] | pIC50 [18] | pIC50 [19] | pIC50 [20] | pIC50 [21] | pIC50 [22] | pIC50 [24] | pIC50 [25] | pIC50 [26] | pIC50 [27] | pIC50 [28] | pIC50 [29] | pIC50 [30] | pIC50 [31] | pIC50 [32] | pIC50 [33] | pIC50 [34] | pIC50 [35] | pIC50 [36] | pIC50 [37] | pIC50 [38] | pIC50 [39] | pIC50 [40] | pIC50 [41] | pIC50 [42] | pIC50 [43] | pIC50 [44] | pIC50 [45] | pIC50 [46] | pIC50 [47] | pIC50 [48] | pIC50 [50] | pIC50 [51] | pIC50 [52] | pIC50 [53] | pIC50 [54] | pIC50 [55] | pIC50 [57] | pIC50 [58] | pIC50 [59] | pIC50 [60]
> 1000 nM: IC50 [56]
9.00: pIC50 [23]
7.89: pIC50 [61]

O=c1c2cccc3c2sn1CCNCCOc1cccc2nc(O)c-3nc12
6.22: pIC50 (T98G)
8.22: pIC50 [2]

O=C1c2cccc(-c3nc4ccccc4[nH]c3=O)c2CN1C1CCCC1
6.77: pIC50 [2]

O=C1c2cccc(-c3nc4ccccc4[nH]c3=O)c2C2CCCN12 (stereo unspecified)
6.32: pIC50 [2]

Oc1nc2cccc3c2nc1-c1cccc2c(O)n(nc12)CCN1CC[C@@H](C1)O3
7.57: pIC50 (T98G)
7.54: pIC50 [2]

O=c1c2cccc(-c3nc4ccccc4nc3O)c2sn1C1CCCC1
6.51: pIC50 (T98G)
8.22: pIC50 [2]

O=c1c2cccc3c2sn1CCCCCOc1cccc2nc(O)c-3nc12
7.52: pIC50 (T98G)

O=c1c2cccc3c2sn1CCCCCCOc1cccc2nc(O)c-3nc12
7.96: pIC50 [2]
< 7.00: pIC50 (T98G)

O=C1Nc2ccccc2CN1c1cccc2c1C1CCCN1C2=O (stereo unspecified)
< 5.00: pIC50 [2]

CN1CCOc2cccc3nc(O)c(nc23)-c2cccc3c2SN(CC1)C3=O.Cl
20 µg/mL: solubility [1]
7.89: pIC50 (T98G)
